Screening results from PubChem BioAssay.
PKA-R2B activ – activators of human PKA-R2B complex. PKA-R2B holoenzyme dissociation, Cy5-IP20 fluorescence polarization; R2B truncated from residue 108, S112A mutant; 0% DMSO only, 100% 113 µM cGMP. activation, % at 11.4 µM. 340,000 compounds, 0.079% hits. AID 504700;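 active means activation above a cutoff set at the mean over all compounds plus 3 SD, cut at about 18% in these data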;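 further: higher means more holoenzyme dissociation and a rise in polarization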
APJ ag – agonists of human APJ apelin receptor | CHO-K1 APJ PathHunter beta-arrestin, luminescence; 0% DMSO wells, 100% apelin | activation, % at 20 µM | 330,000 compounds, 0.11% hits | AID 2520;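 active means activation more than six SD over the plate average, tested at 20 µM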;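 further: 0% = DMSO alone and 100% = apelin-13 at 10 nM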
Target sequence (P35414 whole entry, looked up): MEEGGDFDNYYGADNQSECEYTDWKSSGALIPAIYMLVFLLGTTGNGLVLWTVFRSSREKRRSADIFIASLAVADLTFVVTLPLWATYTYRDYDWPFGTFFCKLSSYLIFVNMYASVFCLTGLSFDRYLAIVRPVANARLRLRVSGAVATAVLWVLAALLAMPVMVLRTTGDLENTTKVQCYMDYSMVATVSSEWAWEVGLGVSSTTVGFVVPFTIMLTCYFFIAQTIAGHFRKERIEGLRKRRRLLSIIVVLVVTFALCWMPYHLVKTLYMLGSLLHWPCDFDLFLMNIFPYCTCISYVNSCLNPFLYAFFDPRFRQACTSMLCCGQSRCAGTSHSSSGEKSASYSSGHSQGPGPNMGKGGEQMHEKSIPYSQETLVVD
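Assay system – PathHunter CHO-K1 APJ (AGTRL-1) beta-arrestin reporter cells · Compound – one dose, 20 µM compound, 1% DMSO · Timing – compound 90 min 25 °C, reagent 1 h · Measured by – luminescence from split beta-galactosidase complementation, Galacton Star/Emerald II substrate · Measure – beta-arrestin recruitment to APJ as agonist activity, luminescent signal · Benchmarks – DMSO vs Apelin-13 10 nM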
CCR6 antag – CCR6 (human) receptor antagonism; CHO-K1 CCR6 PathHunter beta-arrestin, luminescence, CCL20-stimulated; inhibition, % at 20 µM; 340,000 compounds, 0.49% hits;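 active means compounds whose inhibition of the agonist-driven luminescence signal at 20 µM reaches about 50%, limit read from the data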;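 further: cells stimulated with CCL20 at 14 nM final; plate controls were DMSO with CCL20 for no effect and DMSO without agonist for full effect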
PKA-R1A activ – PKA-R1A complex activation; P00514+P68181; PKA-R1A dissociation, Cy5-IP20 fluorescence polarization; scaled: DMSO 0%, 113 µM cGMP 100%; activation, % at 11.4 µM; 340,000 compounds, 0.083% hits; AID 504707;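 active means percent activation above the mean of all tested compounds plus 3 SD, cut at about 19% in these data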;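 further: higher means more PKAc released from R1A so a rise in polarization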
CXCR6 block – inhibitors of human CXCR6 receptor | AID 602244 | 360,000 compounds, 0.36% hits | CHO-K1 PathHunter CXCR6 beta-arrestin, luminescence | inhibition, % at 20 µM | O00574; in the data active means inhibition above about 34%, passing the limit was not always enough;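 further: antagonist mode with CXCL16 agonist at 10 nM final; 0% = 10 nM CXCL16 with DMSO and 100% = unstimulated wells without agonist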
APJ antag – APJ receptor antagonism; CHO-K1 APJ beta-arrestin complementation, luminescence; inhibition, % at 20 µM; 330,000 compounds, 0.32% hits; AID 2521;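 active means inhibition above about 40% at 20 µM, limit read from the data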;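 further: cells challenged with 10 nM apelin-13 agonist together with compound; plate controls were apelin-13 plus DMSO wells for no effect and DMSO wells lacking apelin-13 for full effect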
CXCR6 antag conf – confirmation of human CXCR6 receptor antagonists. shares compounds with CXCR6 block. CHO-K1 CXCR6 PathHunter beta-arrestin, luminescence. inhibition, % at 20 µM. 700 compounds, 65% hits. AID 602409;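 active means mean inhibition over four retests above 40%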;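 further: receptor stimulated with 10 nM CXCL16 agonist; beta-galactosidase fragment complementation upon beta-arrestin recruitment to receptor; plate controls were CXCL16 plus DMSO for no effect and DMSO without CXCL16 for full effect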
Starred values were filed as active, the others as inactive; . = not tested or not shown. A selection: hits, their analogues and other compounds. The true share with any hit is near 0.88%.

SMILES	PKA-R2B activ	APJ ag	CCR6 antag	PKA-R1A activ	CXCR6 block	APJ antag	CXCR6 antag conf
Cc1ccc(C(=O)COC(=O)CNC(=O)Cc2ccccc2)cc1	-7	-1	-1	-1	-7	10	.
CCC(C)c1ccc(O)c(NC(=S)NC(=O)c2cccs2)c1 (stereo not given)	2	.	.	-11	59*	.	64*
CCOC(=O)c1ccc(NC(=O)c2nc(S(=O)(=O)Cc3ccccc3)ncc2Cl)cc1	6	-3	89*	-10	70*	34	73*
Cc1c(Cl)cccc1NC(=S)NC(=O)c1cncc(Br)c1	-3	-3	33	-14	42*	16	35
COc1ccc(/C=N/Nc2ccccc2)cc1Cn1nc(C)c([N+](=O)[O-])c1C	-1	-4	37	-9	51*	8	13
CCCc1cc(NCc2ccccn2)n2c(nc3ccccc32)c1C#N	-3	3	2	3	59*	-20	-1
Cc1ccc(C(=O)c2cc([N+](=O)[O-])ccc2N2CCN(C)CC2)cc1	4	-1	31	-4	59*	-6	10
COC(=O)c1ccc2c(c1)C(C)(C)C(/C=C/c1ccc(OC)c(OC)c1OC)=[N+]2C	-6	-2	56*	-7	77*	2	102*
O=C(NC(=S)N1CCN(c2c(Cl)cccc2[N+](=O)[O-])CC1)c1cccs1	2	-3	45	-6	38*	7	35
COc1ccc(-c2noc(-c3ccccc3C(=O)NCC3CCCO3)n2)cc1 (stereo not given)	2	-1	3	2	-1	-3	.
Cc1cccc(C(=O)Nc2cccc3cccnc23)c1	3	-5	15	1	-2	1	.
CCC(C)NC(=O)CNC(=S)N(Cc1ccccc1F)C1CCCCC1 (stereo not given)	-6	0	2	5	0	3	.
Nc1nnc(SCC(=O)OCC(=O)c2ccccc2Br)s1	2	0	13	-10	49*	4	9
C=CCNc1nc(C(=O)OCC(=O)c2ccccc2)cs1	-4	-3	0	18	103*	0	12
c1ccc(C2OCCN2c2ccccc2)cc1 (stereo not given)	-5	.	2	-6	2	.	.
CCc1cc(-c2cnnn2Cc2ccccc2)ccc1-c1cn(CC(C)C)nn1	-1	.	.	1	60*	.	8
Cc1nn2c(NCc3ccccn3)cc(C(C)C)nc2c1-c1ccccc1	-3	-4	52*	-5	49*	7	9
COc1cccc(-n2nc(C#N)c(Cl)cc2=O)c1	-11	-3	36	-14	50*	49*	51*
CCc1nnc(SCC(=O)Nc2ccc(N3CCN(S(C)(=O)=O)CC3)cc2)o1	0	0	3	12	-12	3	.
O=C1C=CC(=O)N1CCCCCCCCCCN1C(=O)C=CC1=O	-9	.	111*	-2	87*	.	51*
CC(=O)Nc1nc2ccccc2n1CCOc1ccccc1Cl	1	-5	46	7	41*	29	66*
CCCCC(=O)NC(=S)Nc1ccccc1C(=O)Nc1ccccc1	-5	-5	54*	-10	51*	27	54*
CC(NC(=O)C1(c2cccs2)CCOCC1)c1ccccc1 (stereo not given)	8	2	-5	1	-11	-17	.
CCOC(=O)[C@]12CCC=C1N(CCC1=CCCCC1)C(=O)[C@H](CC(=O)N1CCOCC1)C2	.	.	.	.	-9	.	.
CC(=O)c1cnc(N(C)C)s1	-5	2	0	3	-2	-3	.
SMILES	PKA-R2B activ	APJ ag	CCR6 antag	PKA-R1A activ	CXCR6 block	APJ antag	CXCR6 antag conf
Cc1cccc(C)c1N=Cc1c(C(F)(F)F)[nH][nH]c1=O	0	-2	6	-4	7	15	.
CC1CC(C)(C)NC(=S)N1CCCC(=O)Nc1ccc(F)cc1 (stereo not given)	1	-2	2	-4	-6	15	.
N#C/C(=C/c1ccc(-c2ccc([N+](=O)[O-])cc2)o1)C(=O)Nc1nc(-c2cccs2)cs1	-6	.	68*	0	48*	.	44*
O=C1CN(C(=O)CSc2nc3cc(Cl)ccc3c(=O)n2Cc2ccccc2)c2ccccc2N1	2	-7	56*	2	43*	29	47*
COc1ccc(CCNC(=O)c2cc3cc(Cl)ccc3nc2N)cc1OC	.	.	.	.	-3	.	.
O=[N+]([O-])c1ccc(Sc2cccc3cccnc23)c([N+](=O)[O-])c1	0	-4	56*	6	53*	37	70*
CC(C)(C)C(=O)Nc1cccc2[nH]ncc12	-2	-1	-4	-6	6	-2	.
Cc1cccc(CS(=O)(=O)c2ncc(Cl)c(C(=O)NCc3ccc4c(c3)OCO4)n2)c1	-9	-5	48	2	57*	-11	44*
Cc1nnc(NC(=O)c2cc(-c3ccncc3)nc3c(C)cccc23)s1	-2	12	-2	0	45*	-35	21
O=C(Nc1ccc(Oc2ccccc2)cc1)c1csc([C@@H]2O[C@H](CO)[C@H](O)[C@H](O)[C@H]2O)n1	.	.	.	.	48*	.	52*
CCOc1ccc(N(CC(=O)N/N=C/c2ccccn2)S(=O)(=O)c2ccc(Cl)cc2)cc1	-14	-10	19	-3	40*	-9	41*
CCCC(C)NC(=O)CSc1nc2ccc(C)cc2[nH]1 (stereo not given)	5	-1	-6	-1	1	2	.
O=C1c2cccc3c([N+](=O)[O-])ccc(c23)C(=O)N1Cc1cccnc1	-6	.	.	-5	60*	.	65*
CCNC(=S)N/N=C(\C)c1ccc(Cl)s1	0	-5	32	7	41*	30	26
NC(=O)NC1(C(=O)O)CCCC1	4	.	-4	-5	-4	.	.
